Hits are enriched below; roughly 1% of the tested compounds scored in any of these assays.
procasp7 counter: counter-screen for procaspase-3 activators: activators of human procaspase-7; AID 463210; 330,000 tested, 0.093% active; recombinant procaspase-7, Ac-DEVD-pNA absorbance 405 nm; D23A/D198A/D206A triple mutant, cannot self-cleave; scale: DMSO 0, 5 µM enzyme 100; activation, % at 8.5 µM; P55210;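 active means percent activation above the screen-wide mean plus 3 SD, cut at about 25% in these data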
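Replicates: singlicate. Assay system: Procaspase-7 triple mutant (PC-7 D3A). Signal: 405 nm absorbance of p-nitroaniline. Times: 1 h preincubation, 2 h reaction. Buffer or medium: Zinc-free HEPES pH 7.4 with 300 mM NaCl, 0.01% Triton X-100. Also added: DEVD-pNA substrate. Benchmarks: DMSO wells as 0%, DMSO with 5 µM added PC-7 as 100%.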
PREPL inh: inhibits the human prolyl oligopeptidase-like enzyme; inhibition, % at 5.96 µM; 320,000 tested, 0.68% active; recombinant PREPL, fluorescence polarization activity-based probe; in the data active means inhibition above about 43%;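 further: 0% = enzyme with DMSO and 100% = wells lacking enzyme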
LYPLA2 counter: blocks human lysophospholipase 2, a PME1 counter-screen | O95372 | recombinant LYPLA2, FP-Rh probe fluorescence polarization | inhibition, % at 5.9 µM | 320,000 tested, 0.38% active;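 active means inhibition above the screen-wide mean plus 3 SD, limit set per campaign, cut at about 26% in these data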;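 further: 0% = LYPLA2 with DMSO and 100% = wells lacking LYPLA2 enzyme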
procasp3 activ: activates human procaspase-3; recombinant procaspase-3 D3A, Ac-DEVD-pNA absorbance 405 nm; activation, % at 8.5 µM; 330,000 tested, 0.11% active; AID 463141;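 active means activation above the mean of all tested compounds plus 3 SD, cut at about 21% in these data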;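 further: 0% = DMSO alone and 100% = DMSO wells spiked with extra 5 µM PC-3 D3A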
Target sequence (P42574 whole entry D9A/D28A/D175A): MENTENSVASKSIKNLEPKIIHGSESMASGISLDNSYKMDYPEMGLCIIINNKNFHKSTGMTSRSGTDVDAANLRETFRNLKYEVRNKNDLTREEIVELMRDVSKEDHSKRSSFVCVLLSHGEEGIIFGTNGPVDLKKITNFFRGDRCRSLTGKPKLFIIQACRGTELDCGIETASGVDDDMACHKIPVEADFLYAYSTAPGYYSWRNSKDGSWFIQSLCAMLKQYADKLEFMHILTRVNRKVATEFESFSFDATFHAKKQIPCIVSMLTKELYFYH
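Evaluation: percent activation relative to control range; Material: Procaspase-3 D3A mutant, all three cleavage aspartates alanine; Compound: single dose, 8.5 µM nominal compound, 0.8% DMSO; Replication: one well per compound; Signal: absorbance at 405 nm, 0 and 120 min; Schedule: 1 h preincubation plus 2 h reaction at 25 °C.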
LYPLA1 inh: LYPLA1 (human) inhibition in PME1 counter-screen; O75608; inhibition, % at 5.9 µM; recombinant LYPLA1, FP-Rh probe fluorescence polarization; 320,000 tested, 0.16% active;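 active means inhibition above the mean of all tested compounds plus 3 SD, set per campaign, cut at about 14% in these data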;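 further: inhibitors block serine hydrolase probe labeling of LYPLA1 so polarization falls; 0% = enzyme with DMSO and 100% = wells lacking LYPLA1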
Target sequence (O75608 whole entry, looked up): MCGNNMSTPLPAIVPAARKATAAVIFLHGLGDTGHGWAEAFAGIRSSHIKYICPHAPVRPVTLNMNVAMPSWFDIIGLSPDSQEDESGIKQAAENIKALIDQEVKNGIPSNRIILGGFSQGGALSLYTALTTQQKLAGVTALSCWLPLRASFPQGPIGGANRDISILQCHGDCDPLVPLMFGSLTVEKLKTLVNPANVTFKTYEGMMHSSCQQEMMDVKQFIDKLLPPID
PC3 D3A act: counter-screen: procaspase-3 (human) activation | activation, % at 8.5 µM | 290 tested, under 10 active | shares compounds with procasp7 counter | AID 493114 | recombinant PC-3 D3A, Ac-DEVD-pNA absorbance 405 nm; aspartates 9, 28, 175 changed to alanine; 100% = enzyme control;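 active means mean percent activation across triplicates above a set limit taken from the earlier primary procaspase-3 screen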;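 further: 0% = DMSO wells and 100% = DMSO wells with 5 µM added PC-3 D3A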
Procasp7 act: procaspase-7 (human) activation, dual activator confirmation; shares compounds with procasp7 counter; recombinant procaspase-7, Ac-DEVD-pNA absorbance 405 nm; D23A/D198A/D206A mutant that cannot self-cleave; 290 tested, under 10 active; activation, % at 8.5 µM; AID 493115;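 active means mean activation above a set limit carried over from the earlier primary screen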;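 further: 0% = DMSO only and 100% = DMSO with added 5 µM PC-7 enzyme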
* hit, by the source's call; · = not tested or not shown.

SMILES	procasp7 counter	PREPL inh	LYPLA2 counter	procasp3 activ	LYPLA1 inh	PC3 D3A act	Procasp7 act
CCOC(=O)C1(CCC(C)C)CC(CSc2nc3ccccc3[nH]2)OC1=O (stereo not given)	2	6	-4	-4	-1	·	·
COc1ccc(OC)c(N/C=C2/CCCCC2=O)c1	-13	9	0	-6	3	·	·
CCN(C(=O)COC(=O)c1cccnc1Nc1cccc(C(F)(F)F)c1)C1CCS(=O)(=O)C1 (stereo not given)	-1	8	5	1	-2	·	·
Cc1cccc2cc3c(NC(=O)C(C)(C)C)nn(CC(C)C)c3nc12	35*	6	0	36*	-2	-29	-36
O=C(Cc1cc(=O)oc2cc(O)ccc12)NC(Cc1ccc(Cl)cc1)C(=O)O (stereo not given)	27*	9	-6	20	2	-30	-36
CN(C)c1nc(-c2cccs2)cc(C(F)(F)F)c1C#N	39*	-4	-8	-7	-3	-31	-36
COc1ccc(S(=O)(=O)N(C)c2ccc(C(=O)N3CCN(C)CC3)cc2)cc1	4	4	0	7	-2	·	·
Cc1ccc(NS(=O)(=O)c2ccc(C(=O)NCCN3CCOCC3)cc2)cc1	6	-3	·	1	·	·	·
COc1ccc(OC)c(-n2c(=S)[nH]c3cc(C(=O)N(C)Cc4ccccc4)ccc3c2=O)c1	5	3	2	9	1	·	·
O=C(N/N=C/c1c[nH]c2ccccc12)c1cc(-c2ccc3ccccc3c2)n[nH]1	31*	35	-15	9	-33	3	-1
Cc1cc(C)c2c(N)c(C(=O)N/N=C/c3ccccc3)sc2n1	32*	14	2	35*	0	-28	-36
CC1CCC(C(C)C)C(OC(=O)COC(=O)c2cc(O)ccc2N)C1 (stereo not given)	50*	11	3	41*	-3	-30	-35
Cc1ccc(CNc2ccc3nnc(-c4ccccc4)n3n2)cc1	7	0	-3	-1	-1	·	·
COC(=O)c1ccc(CNC(=O)[C@@H]2CCCN2S(=O)(=O)c2ccccc2F)cc1	26*	-2	·	8	·	3	1
COc1ccc(OC)c(CN2CCN(Cc3cc(=O)oc4cc(O)ccc34)CC2)c1	11	13	16	13	0	·	·
COc1ccccc1NC(=O)Cn1nnc2sc3c(c2c1=O)CC(C)(C)OC3	8	14	22	2	2	·	·
Cc1ccccc1Cn1ccc(NC(=O)c2cc3nc(-c4ccco4)cc(C(F)(F)F)n3n2)n1	48*	-4	5	10	-2	-31	-36
COC(=O)C1=CO[C@@H](O[C@@H]2O[C@H](CO)[C@@H](O)[C@H](O)[C@H]2O)[C@H]2[C@@H]1C(=O)C[C@@H]2C	10	9	0	-2	1	·	·
N#CC1=C(N)OC2=C(CC/C2=C\c2ccccc2)C1c1ccccc1 (stereo not given)	-8	3	-6	-11	-6	·	·
COc1ccc(NC(=O)COC(=O)c2cc(=O)c3ccccc3o2)cc1OC	-3	-2	-3	-4	-3	·	·
O=C1N(O)C2(C=CCCC2)/C(=N\O)C12CCCCC2 (stereo not given)	5	-2	-2	-2	-1	·	·
Cc1cccc(-c2cc3nc(-c4ccccc4)cc(N4CCC5(CC4)OCCO5)n3n2)c1	30*	5	-8	17	-7	-28	-34
COC(=O)c1ccc(NC(=O)Cn2c([N+](=O)[O-])cnc2C)cc1	9	1	4	4	1	·	·
CCOC(=O)/C(=C/c1cn(C)c2ccccc12)NC(=O)c1ccccc1	0	-1	2	11	-2	·	·
C#CCn1c(=O)c2c(ncn2C)n(C)c1=O	-10	-9	-4	2	2	·	·
SMILES	procasp7 counter	PREPL inh	LYPLA2 counter	procasp3 activ	LYPLA1 inh	PC3 D3A act	Procasp7 act
COc1ccc(CNC(=O)C(c2ccc(C)o2)N(C(=O)c2snc(C(N)=O)c2N)c2ccccc2OC)cc1 (stereo not given)	26*	14	5	-105	1	-25	-24
O=C(NCCN1CCOCC1)C(=O)c1c[nH]c2ccccc12	30*	-3	0	1	-3	2	2
Fc1cccc(-c2cc3nc(-c4ccccc4)cc(N4CCC5(CC4)OCCO5)n3n2)c1	30*	-7	-12	22*	-10	-26	-28
COc1ccc(OC)c(/C=C/C(=O)Nc2cccc(S(=O)(=O)NC3=NCCCCC3)c2)c1	85*	-2	-9	26*	-7	1	0
CCOc1cccc(OCCOc2ccc(C(=O)c3ccccc3)cc2)c1	26*	6	2	6	7	0	-1
Cc1ccc2nc(-c3ccc(NC(=O)C(C)Sc4nncs4)cc3)sc2c1 (stereo not given)	30*	-4	-35	3	-25	2	-2
CCn1nc(NC(=O)c2ccccc2)c2cc3cccc(C)c3nc21	50*	10	-2	53*	-3	-29	-35
COc1ccc(-c2cc(C(F)F)n3ncc(C(=O)N4CCc5ccccc5C4)c3n2)cc1	26*	-3	-7	5	-8	-30	-36
O=C(O)CC(C(=O)NCc1ccccc1)C1CCCO1 (stereo not given)	27*	-4	1	-6	1	2	1
O=C(NC(NC1CCS(=O)(=O)C1)C(=O)c1ccccc1)c1ccc(Cl)cc1 (stereo not given)	47*	-6	-3	6	-2	2	3
O=C(c1ccco1)c1cc2c(ccc3ccccc32)oc1=O	26*	-2	2	9	-3	-7	-8
Cc1ccc(N)cc1NC(=O)CN1CCOCC1	26*	12	8	13	2	2	-1
COc1cccc(C=NCC(C)N=Cc2cccc(OC)c2O)c1O (stereo not given)	82*	3	-3	7	1	-1	-1
CCCCCCCCC[n+]1cccc2c3ccccc3ccc21	5	12	19	0	0	·	·
COc1ccccc1N(C(=O)c1snc(C(N)=O)c1N)C(C(=O)NC1CCCCC1)c1cccc(OC)c1OC (stereo not given)	37*	13	-1	14	-6	-21	-18
COc1cc2nc(SCc3ccc(F)cc3)n(Cc3cccs3)c(=N)c2cc1OC	5	26	1	-1	-5	·	·
